Results: ChEMBL document CHEMBL3120051, “Synthesis of novel 1,2-benzothiazine 1,1-dioxide-3-ethanone oxime N-aryl acetamide ether derivatives as potent anti-inflammatory agents and inhibitors of monocyte-to-macrophage transformation” (Eur J Med Chem, 2014)
Calls of active or inactive are those of the source. No cut-off for these calls is given here.

Columns and labels:
THP-1 [1] = assay: Antiinflammatory activity in human THP1 cells assessed as inhibition of PMA-induced TNF-alpha secretion incubated for 2 hrs prior to PMA challenge measured after 48 hrs by ELISA; assay type: functional, cell-based
Procedure, shortened: (§1)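 Seeded at 2×10^5/ml, THP-1 cells were pretreated 2 h with 5, 10 and 20 µM, then stimulated with 100 nM PMA. Supernatants were taken after 48 h and assayed by ELISA kit, read at 450 nm corrected at 570 nm, and quantified against standard curves (pg/ml). Percent inhibition was calculated versus control. IC50 is the predicted 50%-inhibition concentration, mean ± SD of three independent experiments.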

THP-1 [2] = assay: Antiinflammatory activity in human THP1 cells assessed as inhibition of PMA-induced MCP-1 secretion incubated for 2 hrs prior to PMA challenge measured after 72 hrs by ELISA; assay type: functional, cell-based
Procedure, shortened: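 THP-1 monocytes, 2×10^5/ml, received 5, 10 and 20 µM for 2 h before 100 nM PMA. Supernatant MCP-1 was measured by ELISA kit 72 h after PMA, with absorbance at 450 nm corrected at 570 nm and standard-curve quantitation. Percent inhibition is relative to control. IC50 is the predicted 50%-inhibition concentration, mean ± SD of three independent experiments.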

[3] = Cytotoxicity against human THP1 cells assessed as cell viability at 20 uM after 72 hrs by trypan blue dye exclusion assay; assay type: cell-based; settings: THP-1 cells, read-out: Activity
Procedure, shortened: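 THP-1 cells were seeded at 2×10^5 cells/ml in triplicate and exposed to 20 µM for 72 h. Cells were then harvested, resuspended in 0.4% trypan blue, and percent viable cells counted on an automated cell counter chamber.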

THP-1 [4] = assay: Antiinflammatory activity in human THP1 cells assessed as inhibition of PMA-induced IL-8 secretion incubated for 2 hrs prior to PMA challenge measured after 48 hrs by ELISA; assay type: functional, cell-based; procedure, shortened: as §1
THP-1 [5] = assay: Antiinflammatory activity in human THP1 cells assessed as inhibition of PMA-induced increase in mitochondrial number at 10 uM incubated for 2 hrs prior to PMA challenge measured after 48 hrs by confocal microscopy; assay type: functional, cell-based
Procedure, shortened: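 Cells were treated in cover-glass-bottom dishes: 10 µM for 2 h, then 100 nM PMA. After 48 h they were stained 1 h with 200 nM MitoTracker CMXRos in HBSS and counterstained with DAPI. Confocal imaging used rhodamine and DAPI filters, with five fields of view, and gentle washes between steps.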

[6] = biological target: Matrix metalloproteinase-9 (Homo sapiens) (UniProt P14780); assay: Inhibition of MMP-9 in human THP1 cells assessed as inhibition of PMA-induced monocyte to macrophage transformation at 10 uM incubated for 2 hrs prior to PMA challenge measured after 48 hrs by gelation zymography; assay type: cell-based; settings: THP-1
Procedure, shortened: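 THP-1 monocytes were pretreated 2 h at 10 µM, then stimulated with 100 nM PMA for 48 h. Conditioned medium was run without reducing agent on 10% SDS-PAGE containing 0.1% gelatin. Gels were renatured 30 min in 0.25% Triton X-100 and developed overnight at room temperature in Tris/CaCl2/Brij 35 buffer.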

THP-1 [7] = assay: Antiinflammatory activity in human THP1 cells assessed as inhibition of PMA-induced increase in cell adherence at 10 uM incubated for 2 hrs prior to PMA challenge measured after 48 hrs by light microscopy; assay type: functional, cell-based
Procedure, shortened: (§2)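 After 2 h pretreatment at 10 µM and 100 nM PMA for 48 h, THP-1 cultures had medium removed and were washed twice with warm DPBS. Phase-contrast light microscopy images were then used to assess adherence and monocyte/macrophage transformation.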

THP-1 [8] = assay: Antiinflammatory activity in human THP1 cells assessed as inhibition of PMA-induced CD-36 expression at 10 uM incubated for 2 hrs prior to PMA challenge measured after 36 hrs by RT-PCR analysis; assay type: functional, cell-based
Procedure, shortened: (§3)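 THP-1 monocytes (ATCC; RPMI 1640, 10% FBS, 37 °C, 5% CO2) pretreated 2 h, then 100 nM PMA for 36 h. Total RNA extracted in TRIzol, cDNA made, and LOX-1 and CD-36 transcripts measured by RT-PCR with gene-specific primers; GAPDH served as loading control.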

THP-1 [9] = assay: Antiinflammatory activity in human THP1 cells assessed as inhibition of PMA-induced increase in cell size at 10 uM incubated for 2 hrs prior to PMA challenge measured after 48 hrs by light microscopy; assay type: functional, cell-based; procedure, shortened: as §2
THP-1 [10] = assay: Antiinflammatory activity in human THP1 cells assessed as inhibition of PMA-induced LOX-1 expression at 10 uM incubated for 2 hrs prior to PMA challenge measured after 36 hrs by RT-PCR analysis; assay type: functional, cell-based; procedure, shortened: as §3

Chain of Matrix metalloproteinase-9 (Homo sapiens) (P14780 whole entry): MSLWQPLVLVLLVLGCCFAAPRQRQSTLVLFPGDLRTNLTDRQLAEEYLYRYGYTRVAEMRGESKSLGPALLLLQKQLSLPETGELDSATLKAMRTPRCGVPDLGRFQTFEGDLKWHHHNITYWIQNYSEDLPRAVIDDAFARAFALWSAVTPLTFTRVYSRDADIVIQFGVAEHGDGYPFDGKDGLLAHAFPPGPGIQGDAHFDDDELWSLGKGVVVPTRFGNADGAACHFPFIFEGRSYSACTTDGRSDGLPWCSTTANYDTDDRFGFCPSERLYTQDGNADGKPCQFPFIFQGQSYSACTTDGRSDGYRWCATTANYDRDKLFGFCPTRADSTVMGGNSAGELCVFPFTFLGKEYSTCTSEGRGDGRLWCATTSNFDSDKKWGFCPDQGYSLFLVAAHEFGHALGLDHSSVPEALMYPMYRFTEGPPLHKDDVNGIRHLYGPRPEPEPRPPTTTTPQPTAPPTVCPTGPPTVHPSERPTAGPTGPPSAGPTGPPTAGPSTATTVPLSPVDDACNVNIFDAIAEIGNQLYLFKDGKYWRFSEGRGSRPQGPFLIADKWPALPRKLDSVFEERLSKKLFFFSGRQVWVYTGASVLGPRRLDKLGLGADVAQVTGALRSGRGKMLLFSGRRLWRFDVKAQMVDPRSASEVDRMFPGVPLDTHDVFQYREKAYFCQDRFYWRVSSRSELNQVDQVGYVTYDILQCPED

For `C/C(=N\OCC(=O)Nc1cccc(F)c1)C1=C(O)c2ccccc2S(=O)(=O)N1C`, the IC50 (THP-1 [1]) was > 20 µM, the IC50 (THP-1 [2]) was 9.4 µM and the viability at 72 h, 20 µM [3] was 95.5%. The IC50 (THP-1 [4]) was > 20 µM.

For `CN1C(C(=O)Nc2ccccn2)=C(O)c2ccccc2S1(=O)=O` [PIROXICAM], the IC50 (THP-1 [1]) was > 20 µM.

With `CCOC1=C(/C(C)=N/OCC(=O)Nc2ccc(F)c(Cl)c2)N(C)S(=O)(=O)c2ccccc21` the IC50 (THP-1 [1]) was > 20 µM, the IC50 (THP-1 [2]) was > 20 µM and the viability at 72 h, 20 µM [3] was 97.5%. For the same compound, the IC50 (THP-1 [4]) was > 20 µM.

`CCc1ccc(CCOc2ccc(CC3SC(=O)NC3=O)cc2)nc1` (stereo not drawn) [PIOGLITAZONE] showed an IC50 (THP-1 [2]) of 18.6 µM.

For `CCOC1=C(/C(C)=N/OCC(=O)Nc2ccc(C(F)(F)F)cc2)N(C)S(=O)(=O)c2ccccc21`, the IC50 (THP-1 [1]) was > 20 µM, the IC50 (THP-1 [2]) was 5.7 µM and the viability at 72 h, 20 µM [3] was 93%. For the same compound, the IC50 (THP-1 [4]) was 16.7 µM.

In the case of `CCOC1=C(/C(C)=N/OCC(=O)Nc2cccc(F)c2)N(C)S(=O)(=O)c2ccccc21`, the IC50 (THP-1 [1]) is reported as > 20 µM, the IC50 (THP-1 [2]) is reported as > 20 µM and the viability at 72 h, 20 µM [3] is reported as 92%. The IC50 (THP-1 [4]) was > 20 µM.

In the case of `CCOC1=C(/C(C)=N/OCC(=O)Nc2ccc(Cl)c(C(F)(F)F)c2)N(C)S(=O)(=O)c2ccccc21`, the IC50 (THP-1 [1]) is reported as > 20 µM, the IC50 (THP-1 [2]) is reported as > 20 µM and the viability at 72 h, 20 µM [3] is reported as 90.2%. The IC50 (THP-1 [4]) was > 20 µM.

In the case of `C/C(=N\OCC(=O)Nc1c(F)cccc1F)C1=C(O)c2ccccc2S(=O)(=O)N1C`, the IC50 (THP-1 [1]) is reported as > 20 µM, the IC50 (THP-1 [2]) is reported as > 20 µM and the viability at 72 h, 20 µM [3] is reported as 92.2%. For the same compound, the IC50 (THP-1 [4]) was > 20 µM.

With `C/C(=N\OCC(=O)Nc1ccc(F)c(Cl)c1)C1=C(O)c2ccccc2S(=O)(=O)N1C` the IC50 (THP-1 [1]) was > 20 µM, the IC50 (THP-1 [2]) was > 20 µM and the viability at 72 h, 20 µM [3] was 95.1%. The IC50 (THP-1 [4]) was > 20 µM.

With `CCOC1=C(/C(C)=N/OCC(=O)Nc2ccc(OC)cc2)N(C)S(=O)(=O)c2ccccc21` the IC50 (THP-1 [1]) was > 20 µM, the IC50 (THP-1 [2]) was > 20 µM and the viability at 72 h, 20 µM [3] was 94.2%. For the same compound, the IC50 (THP-1 [4]) was > 20 µM.

With `CCOC1=C(/C(C)=N/OCC(=O)Nc2ccccc2)N(C)S(=O)(=O)c2ccccc21` the IC50 (THP-1 [1]) was > 20 µM, the IC50 (THP-1 [2]) was > 20 µM and the viability at 72 h, 20 µM [3] was 93%. For the same compound, the IC50 (THP-1 [4]) was > 20 µM.

For `C/C(=N\OCC(=O)Nc1ccc(Cl)c(C(F)(F)F)c1)C1=C(O)c2ccccc2S(=O)(=O)N1C`, the inhibition (THP-1 [5]) was “Active”, the IC50 (THP-1 [1]) was 6 µM and the inhibition [6] was 75%. The inhibition (THP-1 [7]) was “Active”, the IC50 (THP-1 [2]) was 2.5 µM and the inhibition (THP-1 [8]) was “Active”. The inhibition (THP-1 [9]) was “Active”, the viability at 72 h, 20 µM [3] was 91.2% and the IC50 (THP-1 [4]) was > 20 µM. The inhibition (THP-1 [10]) was “Active”.

With `COc1ccc(NC(=O)CO/N=C(\C)C2=C(O)c3ccccc3S(=O)(=O)N2C)cc1` the IC50 (THP-1 [1]) was > 20 µM, the IC50 (THP-1 [2]) was > 20 µM and the viability at 72 h, 20 µM [3] was 97.5%. The IC50 (THP-1 [4]) was > 20 µM.

For `CCOC1=C(/C(C)=N/OCC(=O)Nc2c(F)cccc2F)N(C)S(=O)(=O)c2ccccc21`, the IC50 (THP-1 [1]) was > 20 µM, the IC50 (THP-1 [2]) was > 20 µM and the viability at 72 h, 20 µM [3] was 92.3%. For the same compound, the IC50 (THP-1 [4]) was > 20 µM.

In the case of `COc1cccc(NC(=O)CO/N=C(\C)C2=C(O)c3ccccc3S(=O)(=O)N2C)c1`, the IC50 (THP-1 [1]) is reported as > 20 µM, the IC50 (THP-1 [2]) is reported as > 20 µM and the viability at 72 h, 20 µM [3] is reported as 92.5%. For the same compound, the IC50 (THP-1 [4]) was > 20 µM.

For `C/C(=N\OCC(=O)Nc1ccccc1)C1=C(O)c2ccccc2S(=O)(=O)N1C`, the IC50 (THP-1 [1]) was > 20 µM, the IC50 (THP-1 [2]) was > 20 µM and the viability at 72 h, 20 µM [3] was 94.1%. The IC50 (THP-1 [4]) was > 20 µM.

With `CCOC1=C(/C(C)=N/OCC(=O)Nc2cccc(OC)c2)N(C)S(=O)(=O)c2ccccc21` the IC50 (THP-1 [1]) was > 20 µM, the IC50 (THP-1 [2]) was > 20 µM and the viability at 72 h, 20 µM [3] was 96.2%. For the same compound, the IC50 (THP-1 [4]) was > 20 µM.

With `C/C(=N\OCC(=O)Nc1ccc(C(F)(F)F)cc1)C1=C(O)c2ccccc2S(=O)(=O)N1C` the inhibition (THP-1 [5]) was “Active”, the IC50 (THP-1 [1]) was 12.1 µM and the inhibition [6] was “Active”. The inhibition (THP-1 [7]) was “Active”, the IC50 (THP-1 [2]) was 4 µM and the inhibition (THP-1 [8]) was “Active”. The inhibition (THP-1 [9]) was “Active”, the viability at 72 h, 20 µM [3] was 93% and the IC50 (THP-1 [4]) was > 20 µM. The inhibition (THP-1 [10]) was “Active”.
